In ChEMBL document CHEMBL4689842, “EUbOPEN Chemogenomics Library wave 1” (2021):

System: Fibroblast
Assay: Multiplex assay against human fibroblast
Assay type: toxicity, cell-based
In short: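 Cells stained live at seeding with Hoechst33342, BioTracker Green Microtubule Cytoskeleton Dye, MitoTracker Red and Annexin V Alexa Fluor 680 were imaged on a CQ1 microscope at 37°C and 5% CO2 after compound addition. Their classification by CellPathfinder machine-learning gating ran from Hoechst high-intensity objects versus normal cells, to healthy, pyknosed or fragmented nuclei among normal cells, to mitotic or apoptotic among pyknosed cells. Tubulin, mitochondrial-mass and membrane-permeability phenotypes are per cents of healthy-nucleus cells.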

[1] = 12 h, 1 µM, compound concentration 1 uM, replicate 1
[2] = 12 h, 1 µM, compound concentration 1 uM, replicate 2
[3] = 12 h, 10 µM, compound concentration 10 uM, replicate 1
[4] = 12 h, 10 µM, compound concentration 10 uM, replicate 2
[5] = 24 h, 1 µM, compound concentration 1 uM, replicate 1
[6] = 24 h, 1 µM, compound concentration 1 uM, replicate 2
[7] = 24 h, 10 µM, compound concentration 10 uM, replicate 1
[8] = 24 h, 10 µM, compound concentration 10 uM, replicate 2

## Cc1nc(N2CC[C@H](O)C2)ncc1-c1cc(C(F)(F)F)cc2[nH]ncc12
[1]
  Population Apoptotic (%): 70%
  Population Fragmented Nuclei (%): 32%
  Population Healthy Nuclei (%): 49%
  Population Hoechst High Intensity Objects (%): 12%
  Population Membrane Permeable-Phenotype (%): 10%
  Population Mitochondria Different-Phenotype (%): 6%
  Population Mitotic Cells (%): 29%
  Population Normal (%): 87%
  Population Pyknosed Nuclei (%): 18%
  Population Tubulin-Different-Phenotype (%): 7%
  Total Cell Count: 193
[2]
  Population Apoptotic (%): 20%
  Population Fragmented Nuclei (%): 42%
  Population Healthy Nuclei (%): 33%
  Population Hoechst High Intensity Objects (%): 40%
  Population Membrane Permeable-Phenotype (%): 28%
  Population Mitochondria Different-Phenotype (%): 28%
  Population Mitotic Cells (%): 80%
  Population Normal (%): 60%
  Population Pyknosed Nuclei (%): 23%
  Population Tubulin-Different-Phenotype (%): 50%
  Total Cell Count: 70
[3]
  Population Apoptotic (%): 66%
  Population Fragmented Nuclei (%): 24%
  Population Healthy Nuclei (%): 61%
  Population Hoechst High Intensity Objects (%): 15%
  Population Membrane Permeable-Phenotype (%): 3%
  Population Mitochondria Different-Phenotype (%): 7%
  Population Mitotic Cells (%): 33%
  Population Normal (%): 84%
  Population Pyknosed Nuclei (%): 14%
  Population Tubulin-Different-Phenotype (%): 4%
  Total Cell Count: 218
[4]
  Population Apoptotic (%): 50%
  Population Fragmented Nuclei (%): 68%
  Population Healthy Nuclei (%): 21%
  Population Hoechst High Intensity Objects (%): 22%
  Population Membrane Permeable-Phenotype (%): 15%
  Population Mitochondria Different-Phenotype (%): 15%
  Population Mitotic Cells (%): 50%
  Population Normal (%): 77%
  Population Pyknosed Nuclei (%): 9%
  Population Tubulin-Different-Phenotype (%): 15%
  Total Cell Count: 79
[5]
  Population Apoptotic (%): 48%
  Population Fragmented Nuclei (%): 29%
  Population Healthy Nuclei (%): 47%
  Population Hoechst High Intensity Objects (%): 12%
  Population Membrane Permeable-Phenotype (%): 9%
  Population Mitochondria Different-Phenotype (%): 9%
  Population Mitotic Cells (%): 51%
  Population Normal (%): 87%
  Population Pyknosed Nuclei (%): 22%
  Population Tubulin-Different-Phenotype (%): 12%
  Total Cell Count: 183
[6]
  Population Apoptotic (%): 60%
  Population Fragmented Nuclei (%): 45%
  Population Healthy Nuclei (%): 30%
  Population Hoechst High Intensity Objects (%): 35%
  Population Membrane Permeable-Phenotype (%): 30%
  Population Mitochondria Different-Phenotype (%): 7%
  Population Mitotic Cells (%): 40%
  Population Normal (%): 64%
  Population Pyknosed Nuclei (%): 23%
  Population Tubulin-Different-Phenotype (%): 23%
  Total Cell Count: 65
[7]
  Population Apoptotic (%): 65%
  Population Fragmented Nuclei (%): 22%
  Population Healthy Nuclei (%): 63%
  Population Hoechst High Intensity Objects (%): 15%
  Population Membrane Permeable-Phenotype (%): 7%
  Population Mitochondria Different-Phenotype (%): 3%
  Population Mitotic Cells (%): 34%
  Population Normal (%): 84%
  Population Pyknosed Nuclei (%): 14%
  Population Tubulin-Different-Phenotype (%): 3%
  Total Cell Count: 239
[8]
  Population Apoptotic (%): 83%
  Population Fragmented Nuclei (%): 67%
  Population Healthy Nuclei (%): 22%
  Population Hoechst High Intensity Objects (%): 24%
  Population Membrane Permeable-Phenotype (%): 38%
  Population Mitochondria Different-Phenotype (%): 30%
  Population Mitotic Cells (%): 16%
  Population Normal (%): 75%
  Population Pyknosed Nuclei (%): 10%
  Population Tubulin-Different-Phenotype (%): 46%
  Total Cell Count: 77

## O=c1[nH]c2ccccc2n1C1CCN(Cc2ccc(-c3[nH]c4cc5ncnc5cc4nc3-c3ccccc3)cc2)CC1
[1]
  Population Apoptotic (%): 66%
  Population Fragmented Nuclei (%): 45%
  Population Healthy Nuclei (%): 43%
  Population Hoechst High Intensity Objects (%): 17%
  Population Membrane Permeable-Phenotype (%): 6%
  Population Mitochondria Different-Phenotype (%): 3%
  Population Mitotic Cells (%): 33%
  Population Normal (%): 82%
  Population Pyknosed Nuclei (%): 11%
  Population Tubulin-Different-Phenotype (%): 18%
  Total Cell Count: 251
[2]
  Population Apoptotic (%): 83%
  Population Fragmented Nuclei (%): 72%
  Population Healthy Nuclei (%): 19%
  Population Hoechst High Intensity Objects (%): 31%
  Population Membrane Permeable-Phenotype (%): 15%
  Population Mitochondria Different-Phenotype (%): 0%
  Population Mitotic Cells (%): 16%
  Population Normal (%): 68%
  Population Pyknosed Nuclei (%): 8%
  Population Tubulin-Different-Phenotype (%): 23%
  Total Cell Count: 99
[3]
  Population Apoptotic (%): 67%
  Population Fragmented Nuclei (%): 50%
  Population Healthy Nuclei (%): 37%
  Population Hoechst High Intensity Objects (%): 55%
  Population Membrane Permeable-Phenotype (%): 33%
  Population Mitochondria Different-Phenotype (%): 4%
  Population Mitotic Cells (%): 32%
  Population Normal (%): 44%
  Population Tubulin-Different-Phenotype (%): 87%
  Total Cell Count: 524
[4]
  Population Apoptotic (%): 70%
  Population Fragmented Nuclei (%): 46%
  Population Healthy Nuclei (%): 40%
  Population Hoechst High Intensity Objects (%): 48%
  Population Membrane Permeable-Phenotype (%): 27%
  Population Mitochondria Different-Phenotype (%): 12%
  Population Mitotic Cells (%): 30%
  Population Normal (%): 51%
  Population Pyknosed Nuclei (%): 12%
  Population Tubulin-Different-Phenotype (%): 72%
  Total Cell Count: 158
[5]
  Population Apoptotic (%): 45%
  Population Fragmented Nuclei (%): 43%
  Population Healthy Nuclei (%): 40%
  Population Hoechst High Intensity Objects (%): 20%
  Population Membrane Permeable-Phenotype (%): 8%
  Population Mitochondria Different-Phenotype (%): 5%
  Population Mitotic Cells (%): 54%
  Population Normal (%): 79%
  Population Pyknosed Nuclei (%): 15%
  Population Tubulin-Different-Phenotype (%): 16%
  Total Cell Count: 268
[6]
  Population Apoptotic (%): 62%
  Population Fragmented Nuclei (%): 70%
  Population Healthy Nuclei (%): 17%
  Population Hoechst High Intensity Objects (%): 31%
  Population Membrane Permeable-Phenotype (%): 0%
  Population Mitochondria Different-Phenotype (%): 27%
  Population Mitotic Cells (%): 37%
  Population Normal (%): 68%
  Population Pyknosed Nuclei (%): 12%
  Population Tubulin-Different-Phenotype (%): 36%
  Total Cell Count: 94
[7]
  Population Apoptotic (%): 70%
  Population Fragmented Nuclei (%): 44%
  Population Healthy Nuclei (%): 45%
  Population Hoechst High Intensity Objects (%): 62%
  Population Membrane Permeable-Phenotype (%): 20%
  Population Mitochondria Different-Phenotype (%): 14%
  Population Mitotic Cells (%): 29%
  Population Normal (%): 37%
  Population Pyknosed Nuclei (%): 10%
  Population Tubulin-Different-Phenotype (%): 65%
  Total Cell Count: 437
[8]
  Population Apoptotic (%): 56%
  Population Fragmented Nuclei (%): 40%
  Population Healthy Nuclei (%): 36%
  Population Hoechst High Intensity Objects (%): 51%
  Population Membrane Permeable-Phenotype (%): 24%
  Population Mitochondria Different-Phenotype (%): 28%
  Population Mitotic Cells (%): 43%
  Population Normal (%): 48%
  Population Pyknosed Nuclei (%): 23%
  Population Tubulin-Different-Phenotype (%): 40%
  Total Cell Count: 143
